Results taken from ChEMBL document CHEMBL1177656, “Improved P2 phenylglycine-based hepatitis C virus NS3 protease inhibitors with alkenylic prime-side substituents” (Bioorg Med Chem, 2010).

Tests used:
NS3 protease [1] = molecular target: NS3 protease (Hepatitis C virus subtype 1b, UniProt Q0ZMF1, A156T); assay: Inhibition of HCV NS3 protease A156T mutant by FRET assay; set-up: species or system Hepacivirus hominis
Summary of the method: (§1)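 Buffer was 50 mM HEPES pH 7.5, 10 mM DTT, 40% glycerol, 0.1% n-octyl-β-D-glucoside and 3.3% DMSO. Reaction started with the FRET substrate Ac-DED(Edans)EEAbu[COO]ASK(Dabcyl)-NH2. Ki derived by non-linear regression.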

Hepatitis C virus = assay: Antiviral activity against HCV 1B […] by firefly luciferase reporter gene assay; format: functional, organism-based, Hepacivirus hominis; conditions: genotype 1b, Huh-7
NS3 protease [2] = molecular target: NS3 protease (Hepacivirus C, UniProt C1KIQ2, D168V); assay: Inhibition of HCV NS3 protease D168V mutant by FRET assay; set-up: species or system Hepacivirus hominis; summary of the method: as §1
[3] = Inhibition of HCV NS3 protease by FRET assay; set-up: species or system Hepacivirus hominis
Summary of the method: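 Buffer was 50 mM HEPES pH 7.5, 10 mM DTT, 40% glycerol, 0.1% n-octyl-β-D-glucoside and 3.3% DMSO. Reaction was started with FRET substrate Ac-DED(Edans)EEAbu[COO]ASK(Dabcyl)-NH2. Ki was obtained by non-linear regression.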

SMILES: C=CCCCS(=O)(=O)NC(=O)[C@H](CCC)NC(=O)[C@@H](NC(=O)[C@@H](NC(=O)OC(C)(C)C)C(C)(C)C)c1ccc(Oc2cc(-c3ccccc3)nc3cc(OC)ccc23)c(C=C)c1
- Ki (NS3 protease [1]): 180 nM
- EC50 (Hepatitis C virus): > 10000 nM
- Ki (NS3 protease [2]): 140 nM
- Ki [3]: 63 nM

SMILES: C=CCCCS(=O)(=O)NC(=O)[C@H](CCC)NC(=O)[C@H](NC(=O)[C@@H](NC(=O)OC(C)(C)C)C(C)(C)C)c1ccc(Oc2cc(-c3ccccc3)nc3cc(OC)ccc23)c(C=C)c1
- Ki (NS3 protease [1]): 86 nM
- EC50 (Hepatitis C virus): 8900 nM
- Ki (NS3 protease [2]): 380 nM
- Ki [3]: 48 nM

SMILES: C=CCCCCS(=O)(=O)NC(=O)[C@H](CCC)NC(=O)[C@@H](NC(=O)[C@@H](NC(=O)OC(C)(C)C)C(C)(C)C)c1ccc(Oc2cc(-c3ccccc3)nc3cc(OC)ccc23)c(C=C)c1
- Ki (NS3 protease [1]): 380 nM
- EC50 (Hepatitis C virus): > 10000 nM
- Ki (NS3 protease [2]): 390 nM
- Ki [3]: 120 nM

SMILES: C=CCCCCS(=O)(=O)NC(=O)[C@H](CCC)NC(=O)[C@H](NC(=O)[C@@H](NC(=O)OC(C)(C)C)C(C)(C)C)c1ccc(Oc2cc(-c3ccccc3)nc3cc(OC)ccc23)c(C=C)c1
- Ki (NS3 protease [1]): 270 nM
- EC50 (Hepatitis C virus): 4700 nM
- Ki (NS3 protease [2]): 530 nM
- Ki [3]: 100 nM

SMILES: C=CCC1(S(=O)(=O)NC(=O)[C@H](CCC)NC(=O)[C@@H](NC(=O)[C@@H](NC(=O)OC(C)(C)C)C(C)(C)C)c2ccc(Oc3cc(-c4ccccc4)nc4cc(OC)ccc34)c(C=C)c2)CC1
- Ki [3]: 330 nM

SMILES: C=CCC1(S(=O)(=O)NC(=O)[C@H](CCC)NC(=O)[C@H](NC(=O)[C@@H](NC(=O)OC(C)(C)C)C(C)(C)C)c2ccc(Oc3cc(-c4ccccc4)nc4cc(OC)ccc34)c(C=C)c2)CC1
- Ki [3]: 190 nM

SMILES: C=Cc1cc([C@H](NC(=O)[C@@H](NC(=O)OC(C)(C)C)C(C)(C)C)C(=O)N[C@@H](CCC)C(=O)NS(=O)(=O)c2ccccc2)ccc1Oc1cc(-c2ccccc2)nc2cc(OC)ccc12
- Ki [3]: 290 nM

SMILES: C=Cc1cc([C@@H](NC(=O)[C@@H](NC(=O)OC(C)(C)C)C(C)(C)C)C(=O)N[C@@H](CCC)C(=O)NS(=O)(=O)c2ccccc2)ccc1Oc1cc(-c2ccccc2)nc2cc(OC)ccc12
- Ki [3]: 130 nM

SMILES: C=Cc1cc([C@H](NC(=O)[C@@H](NC(=O)OC(C)(C)C)C(C)(C)C)C(=O)N[C@@H](CCC)C(=O)NS(=O)(=O)c2ccccc2C=C)ccc1Oc1cc(-c2ccccc2)nc2cc(OC)ccc12
- Ki (NS3 protease [1]): 250 nM
- EC50 (Hepatitis C virus): > 10000 nM
- Ki (NS3 protease [2]): 450 nM
- Ki [3]: 120 nM

SMILES: C=Cc1cc([C@@H](NC(=O)[C@@H](NC(=O)OC(C)(C)C)C(C)(C)C)C(=O)N[C@@H](CCC)C(=O)NS(=O)(=O)c2ccccc2C=C)ccc1Oc1cc(-c2ccccc2)nc2cc(OC)ccc12
- Ki (NS3 protease [1]): 180 nM
- EC50 (Hepatitis C virus): 5400 nM
- Ki (NS3 protease [2]): 230 nM
- Ki [3]: 47 nM

SMILES: C=CCc1ccccc1S(=O)(=O)NC(=O)[C@H](CCC)NC(=O)[C@@H](NC(=O)[C@@H](NC(=O)OC(C)(C)C)C(C)(C)C)c1ccc(Oc2cc(-c3ccccc3)nc3cc(OC)ccc23)c(C=C)c1
- EC50 (Hepatitis C virus): > 10000 nM
- Ki [3]: 140 nM

SMILES: C=CCc1ccccc1S(=O)(=O)NC(=O)[C@H](CCC)NC(=O)[C@H](NC(=O)[C@@H](NC(=O)OC(C)(C)C)C(C)(C)C)c1ccc(Oc2cc(-c3ccccc3)nc3cc(OC)ccc23)c(C=C)c1
- EC50 (Hepatitis C virus): 3000 nM
- Ki [3]: 35 nM

SMILES: C=CCCCS(=O)(=O)NC(=O)[C@H](CCC)NC(=O)[C@@H]1C[C@@H](Oc2cc(-c3ccccc3)nc3cc(OC)ccc23)CN1C(=O)[C@@H](NC(=O)OC(C)(C)C)C(C)(C)C
- Ki [3]: 300 nM

SMILES: CCC[C@H](NC(=O)[C@@H](NC(=O)[C@@H](NC(=O)OC(C)(C)C)C(C)(C)C)c1ccc(Oc2cc(-c3ccccc3)nc3cc(OC)ccc23)cc1)C(=O)NS(=O)(=O)c1ccccc1
- Ki [3]: 230 nM

SMILES: CC(C)(C)OC(=O)N[C@H]1CCCCC/C=C\C2C[C@@]2(C(=O)NS(=O)(=O)C2CC2)NC(=O)[C@@H]2C[C@@H](OC(=O)N3Cc4cccc(F)c4C3)CN2C1=O (single isomer, unassigned) [DANOPREVIR]
- EC50 (Hepatitis C virus): 2.1 nM

SMILES: CC(C)(C)NC(=O)N[C@H](C(=O)N1C[C@H]2[C@@H]([C@H]1C(=O)NC(CC1CCC1)C(=O)C(N)=O)C2(C)C)C(C)(C)C (some centres not stated) [BOCEPREVIR]
- Ki [3]: 14 nM

SMILES: COc1ccc2c(O[C@@H]3C[C@H]4C(=O)N[C@]5(C(=O)O)C[C@H]5/C=C\CCCCC[C@H](NC(=O)OC5CCCC5)C(=O)N4C3)cc(-c3csc(NC(C)C)n3)nc2c1 [CILUPREVIR]
- EC50 (Hepatitis C virus): 4 nM
- Ki [3]: 0.3 nM

SMILES: COc1ccc2c(O[C@@H]3C[C@H]4C(=O)N[C@]5(C(=O)NS(=O)(=O)C6CC6)C[C@H]5/C=C\CCCCN(C)C(=O)[C@@H]4C3)cc(-c3nc(C(C)C)cs3)nc2c1C [SIMEPREVIR]
- Ki [3]: 0.36 nM

SMILES: CCC[C@H](NC(=O)[C@@H]1[C@H]2CCC[C@H]2CN1C(=O)[C@@H](NC(=O)[C@@H](NC(=O)c1cnccn1)C1CCCCC1)C(C)(C)C)C(=O)C(=O)NC1CC1 [TELAPREVIR]
- Ki [3]: 40 nM

SMILES: CC[C@@H]1C[C@]1(NC(=O)[C@@H]1C[C@@H]2CN1C(=O)[C@H](C(C)(C)C)NC(=O)OCC(C)(C)CCCCc1cccc3c1CN(C3)C(=O)O2)C(=O)NS(=O)(=O)C1CC1 [VANIPREVIR]
- EC50 (Hepatitis C virus): 5 nM
- Ki [3]: 0.06 nM
